From ChEMBL document CHEMBL3351329, “Radiosynthesis and evaluation of an 18F-labeled positron emission tomography (PET) radioligand for metabotropic glutamate receptor subtype 4 (mGlu4)” (J Med Chem, 2014) come the findings set out here.

The target in series [1] is Metabotropic glutamate receptor 4 (Rattus norvegicus) (UniProt P31423). Description: Displacement of [3H]ML128 from rat mGlu4 receptor expressed in CHO cells at 10 uM after 30 mins by liquid scintillation counting analysis. It counts as cell-based. The method in brief: (§1)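 Whole freshly harvested CHO cells stably expressing rat mGlu4 (G418-selected), 50 000 per tube, incubated with 10 nM [3H]1 plus competitor (0.01 nM–10 μM) 30 min at room temperature. Cells pelleted at 4 °C, washed three times with cold medium, lysed in 0.5% NaOH at 56 °C, then counted by liquid scintillation. Nonspecific binding defined with 10 μM unlabeled 1. Triplicates.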
In general terms: In a radioligand displacement assay an active substance lowers the binding of a labelled ligand.

Series [2] deals with Metabotropic glutamate receptor 4 (Rattus norvegicus, UniProt P31423). The series can be described thus: Displacement of [3H]ML128 from rat mGlu4 receptor expressed in CHO cells after 30 mins by liquid scintillation counting analysis. It counts as cell-based. The method in brief: as §1
For series [3], the target named is Metabotropic glutamate receptor 8 (Homo sapiens) (UniProt O00222). The series can be described thus: Binding affinity to human mGlu8 receptor.
Series [4] has as its target Metabotropic glutamate receptor 1 (Homo sapiens) (UniProt Q13255). Description: Activity at human mGlu1 receptor expressed in CHO cells after 45 mins by intracellular inositol phosphates accumulation assay.
The target in series [5] is Metabotropic glutamate receptor 5 (Homo sapiens) (UniProt P41594). Description: Activity at human mGlu5 receptor expressed in CHO cells after 45 mins by intracellular inositol phosphates accumulation assay.
The subject of series [6] is Striatum. The series can be described thus: Drug uptake in Sprague-Dawley rat striatum at 37 MBq, iv after 20 mins by PET imaging analysis. It counts as ADME, organism-based. The settings on record: in vivo. An outline of the steps: (§2)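 Male Sprague–Dawley rats under 1.0–1.5% isoflurane/nitrous oxide received [18F]3 (37 MBq) via tail-vein catheter. Dynamic PET was acquired for 60 min, followed by CT for anatomy and attenuation correction. Regional brain time–activity curves were generated. For blocking, animals were given iv 5 min before tracer either 2·HCl 10 mg/kg in saline with 10% ethanol and 10% Tween20 (n = 4) or MTEP·HCl 10 mg/kg in 0.9% saline (n = 3).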

The subject of series [7] is Hippocampus. Description: Drug uptake in Sprague-Dawley rat hippocampus at 37 MBq, iv after 20 mins by PET imaging analysis. It counts as ADME, organism-based. To be noted: in vivo. The method in brief:
as §2

Series [8] has as its system Thalamus. The series can be described thus: Drug uptake in Sprague-Dawley rat thalamus at 37 MBq, iv after 20 mins by PET imaging analysis. It counts as ADME, organism-based. To be noted: in vivo. The method in brief: as §2
Series [9] concerns Cortex. The series can be described thus: Drug uptake in Sprague-Dawley rat cortex at 37 MBq, iv after 20 mins by PET imaging analysis. To be noted: in vivo. It counts as ADME, organism-based. The method in brief:
as §2

Series [10] relates to Cerebellum. Description: Drug uptake in Sprague-Dawley rat cerebellum at 37 MBq, iv after 20 mins by PET imaging analysis. It counts as ADME, organism-based. The settings on record: in vivo. An outline of the steps:
as §2

The test system of series [11] is Brain. Description: Drug uptake in Sprague-Dawley rat whole brain at 37 MBq, iv after 20 mins by PET imaging analysis. It counts as ADME, organism-based. To be noted: in vivo. An outline of the steps: as §2
The test system of series [12] is Striatum. The series can be described thus: Drug uptake in Sprague-Dawley rat striatum at 37 MBq, iv administered 5 mins post N-(3-(difluoromethoxy)phenyl)-2-picolinamide hydrochloride challenge measured after 20 mins by PET imaging analysis. It counts as ADME, organism-based. The settings on record: in vivo. The method in brief: as §2
The test system of series [13] is Hippocampus. Description: Drug uptake in Sprague-Dawley rat hippocampus at 37 MBq, iv administered 5 mins post N-(3-(difluoromethoxy)phenyl)-2-picolinamide hydrochloride challenge measured after 20 mins by PET imaging analysis. It counts as ADME, organism-based. To be noted: in vivo. An outline of the steps:
as §2

Series [14] relates to Thalamus. The series can be described thus: Drug uptake in Sprague-Dawley rat thalamus at 37 MBq, iv administered 5 mins post N-(3-(difluoromethoxy)phenyl)-2-picolinamide hydrochloride challenge measured after 20 mins by PET imaging analysis. The settings on record: in vivo. It counts as ADME, organism-based. The method in brief:
as §2

Series [15] concerns Cortex. Description: Drug uptake in Sprague-Dawley rat cortex at 37 MBq, iv administered 5 mins post N-(3-(difluoromethoxy)phenyl)-2-picolinamide hydrochloride challenge measured after 20 mins by PET imaging analysis. It counts as ADME, organism-based. The settings on record: in vivo. An outline of the steps:
as §2

For series [16], the system named is Cerebellum. The series can be described thus: Drug uptake in Sprague-Dawley rat cerebellum at 37 MBq, iv administered 5 mins post N-(3-(difluoromethoxy)phenyl)-2-picolinamide hydrochloride challenge measured after 20 mins by PET imaging analysis. It counts as ADME, organism-based. The settings on record: in vivo. An outline of the steps: as §2
For series [17], the system named is Brain. Description: Drug uptake in Sprague-Dawley rat whole brain at 37 MBq, iv administered 5 mins post N-(3-(difluoromethoxy)phenyl)-2-picolinamide hydrochloride challenge measured after 20 mins by PET imaging analysis. The settings on record: in vivo. It counts as ADME, organism-based. An outline of the steps:
as §2

Series [18] relates to Striatum. Description: Drug uptake in Sprague-Dawley rat striatum at 37 MBq, iv administered 5 mins post MTEP.HCl challenge measured after 20 mins by PET imaging analysis. To be noted: in vivo. It counts as ADME, organism-based. An outline of the steps: as §2
In series [19] the test system is Hippocampus. The series can be described thus: Drug uptake in Sprague-Dawley rat hippocampus at 37 MBq, iv administered 5 mins post MTEP.HCl challenge measured after 20 mins by PET imaging analysis. It counts as ADME, organism-based. To be noted: in vivo. The method in brief: as §2
The subject of series [20] is Thalamus. Description: Drug uptake in Sprague-Dawley rat thalamus at 37 MBq, iv administered 5 mins post MTEP.HCl challenge measured after 20 mins by PET imaging analysis. It counts as ADME, organism-based. The settings on record: in vivo. An outline of the steps: as §2
In series [21] the test system is Cortex. Description: Drug uptake in Sprague-Dawley rat cortex at 37 MBq, iv administered 5 mins post MTEP.HCl challenge measured after 20 mins by PET imaging analysis. It counts as ADME, organism-based. The settings on record: in vivo. The method in brief:
as §2

Series [22] relates to Cerebellum. The series can be described thus: Drug uptake in Sprague-Dawley rat cerebellum at 37 MBq, iv administered 5 mins post MTEP.HCl challenge measured after 20 mins by PET imaging analysis. It counts as ADME, organism-based. The settings on record: in vivo. The method in brief: as §2
Series [23] concerns Brain. The series can be described thus: Drug uptake in Sprague-Dawley rat whole brain at 37 MBq, iv administered 5 mins post MTEP.HCl challenge measured after 20 mins by PET imaging analysis. It counts as ADME, organism-based. To be noted: in vivo. An outline of the steps: as §2
The nature of series [24]: Drug metabolism in iv dosed Sprague-Dawley rat blood after 5 mins. It counts as ADME, organism-based. To be noted: read-out: Drug metabolism.
Series [25] in a line: Drug metabolism in iv dosed rhesus monkey blood after 5 mins. The settings on record: in vivo.
Series [26] relates to Striatum (Macaca mulatta). Description: Drug uptake in rhesus monkey striatum at 189 MBq, iv after 3 mins by PET imaging analysis. To be noted: in vivo, 0.05 h.
The test system of series [27] is Thalamus (Macaca mulatta). Description: Drug uptake in rhesus monkey thalamus at 189 MBq, iv after 3 mins by PET imaging analysis. The settings on record: in vivo, 0.05 h.
The subject of series [28] is Striatum (Macaca mulatta). The series can be described thus: Drug uptake in rhesus monkey striatum at 189 MBq, iv after 20 mins by PET imaging analysis. To be noted: in vivo.
Series [29] has as its system Thalamus (Macaca mulatta). Description: Drug uptake in rhesus monkey thalamus at 189 MBq, iv after 20 mins by PET imaging analysis. To be noted: in vivo.
The test system of series [30] is Striatum (Macaca mulatta). Description: Drug uptake in rhesus monkey striatum at 189 MBq, iv after 40 mins by PET imaging analysis. The settings on record: in vivo.
The subject of series [31] is Thalamus (Macaca mulatta). Description: Drug uptake in rhesus monkey thalamus at 189 MBq, iv after 40 mins by PET imaging analysis. The settings on record: in vivo.
For series [32], the system named is Cerebellum (Macaca mulatta). Description: Drug uptake in rhesus monkey cerebellum at 189 MBq, iv after 3 mins by PET imaging analysis. To be noted: in vivo, 0.05 h.
The test system of series [33] is Hippocampus (Macaca mulatta). The series can be described thus: Drug uptake in rhesus monkey hippocampus at 189 MBq, iv after 3 mins by PET imaging analysis. The settings on record: in vivo, 0.05 h.
The subject of series [34] is Cerebellum (Macaca mulatta). Description: Drug uptake in rhesus monkey cerebellum at 189 MBq, iv after 20 mins by PET imaging analysis. To be noted: in vivo.
A short description of series [35]: Drug uptake in rhesus monkey cerebellum at 189 MBq, iv after 40 mins by PET imaging analysis. The settings on record: in vivo.
For series [36], the system named is Hippocampus (Macaca mulatta). The series can be described thus: Drug uptake in rhesus monkey hippocampus at 189 MBq, iv after 20 mins by PET imaging analysis. To be noted: in vivo.
The subject of series [37] is Macaca mulatta. The series can be described thus: Drug uptake in rhesus monkey hippocampus at 189 MBq, iv after 40 mins by PET imaging analysis. To be noted: in vivo.

Active and inactive are the calls of the source. The calls are words filed in the database; no cut-off is given here.

Metabotropic glutamate receptor 4 (Rattus norvegicus), sequence (P31423 whole entry): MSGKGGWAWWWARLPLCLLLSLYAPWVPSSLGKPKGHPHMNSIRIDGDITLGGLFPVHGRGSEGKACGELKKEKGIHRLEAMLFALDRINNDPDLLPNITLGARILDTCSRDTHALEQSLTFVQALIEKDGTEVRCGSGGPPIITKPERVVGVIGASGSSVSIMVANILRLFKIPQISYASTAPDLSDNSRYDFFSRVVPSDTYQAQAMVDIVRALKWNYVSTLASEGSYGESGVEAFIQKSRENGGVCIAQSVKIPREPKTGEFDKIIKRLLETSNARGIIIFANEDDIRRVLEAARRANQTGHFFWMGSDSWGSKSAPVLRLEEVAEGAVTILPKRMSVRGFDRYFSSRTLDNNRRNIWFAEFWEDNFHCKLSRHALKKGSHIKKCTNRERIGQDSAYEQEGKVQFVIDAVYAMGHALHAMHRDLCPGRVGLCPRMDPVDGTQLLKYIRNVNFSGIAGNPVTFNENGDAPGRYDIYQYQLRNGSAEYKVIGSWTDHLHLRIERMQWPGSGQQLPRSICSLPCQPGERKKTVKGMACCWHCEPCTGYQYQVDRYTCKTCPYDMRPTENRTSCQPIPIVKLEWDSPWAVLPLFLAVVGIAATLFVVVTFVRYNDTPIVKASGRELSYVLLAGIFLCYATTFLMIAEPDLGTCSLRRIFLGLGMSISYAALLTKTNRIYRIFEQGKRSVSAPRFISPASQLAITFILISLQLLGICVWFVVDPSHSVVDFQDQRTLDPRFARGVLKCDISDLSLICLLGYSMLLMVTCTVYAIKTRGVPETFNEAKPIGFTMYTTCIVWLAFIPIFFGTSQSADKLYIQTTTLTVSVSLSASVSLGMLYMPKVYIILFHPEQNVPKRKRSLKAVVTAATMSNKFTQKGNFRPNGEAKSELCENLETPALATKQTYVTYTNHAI
Metabotropic glutamate receptor 4, sequence (P31423 whole entry): as above
Metabotropic glutamate receptor 5 (Homo sapiens), sequence (P41594 21-1212 limits assumed): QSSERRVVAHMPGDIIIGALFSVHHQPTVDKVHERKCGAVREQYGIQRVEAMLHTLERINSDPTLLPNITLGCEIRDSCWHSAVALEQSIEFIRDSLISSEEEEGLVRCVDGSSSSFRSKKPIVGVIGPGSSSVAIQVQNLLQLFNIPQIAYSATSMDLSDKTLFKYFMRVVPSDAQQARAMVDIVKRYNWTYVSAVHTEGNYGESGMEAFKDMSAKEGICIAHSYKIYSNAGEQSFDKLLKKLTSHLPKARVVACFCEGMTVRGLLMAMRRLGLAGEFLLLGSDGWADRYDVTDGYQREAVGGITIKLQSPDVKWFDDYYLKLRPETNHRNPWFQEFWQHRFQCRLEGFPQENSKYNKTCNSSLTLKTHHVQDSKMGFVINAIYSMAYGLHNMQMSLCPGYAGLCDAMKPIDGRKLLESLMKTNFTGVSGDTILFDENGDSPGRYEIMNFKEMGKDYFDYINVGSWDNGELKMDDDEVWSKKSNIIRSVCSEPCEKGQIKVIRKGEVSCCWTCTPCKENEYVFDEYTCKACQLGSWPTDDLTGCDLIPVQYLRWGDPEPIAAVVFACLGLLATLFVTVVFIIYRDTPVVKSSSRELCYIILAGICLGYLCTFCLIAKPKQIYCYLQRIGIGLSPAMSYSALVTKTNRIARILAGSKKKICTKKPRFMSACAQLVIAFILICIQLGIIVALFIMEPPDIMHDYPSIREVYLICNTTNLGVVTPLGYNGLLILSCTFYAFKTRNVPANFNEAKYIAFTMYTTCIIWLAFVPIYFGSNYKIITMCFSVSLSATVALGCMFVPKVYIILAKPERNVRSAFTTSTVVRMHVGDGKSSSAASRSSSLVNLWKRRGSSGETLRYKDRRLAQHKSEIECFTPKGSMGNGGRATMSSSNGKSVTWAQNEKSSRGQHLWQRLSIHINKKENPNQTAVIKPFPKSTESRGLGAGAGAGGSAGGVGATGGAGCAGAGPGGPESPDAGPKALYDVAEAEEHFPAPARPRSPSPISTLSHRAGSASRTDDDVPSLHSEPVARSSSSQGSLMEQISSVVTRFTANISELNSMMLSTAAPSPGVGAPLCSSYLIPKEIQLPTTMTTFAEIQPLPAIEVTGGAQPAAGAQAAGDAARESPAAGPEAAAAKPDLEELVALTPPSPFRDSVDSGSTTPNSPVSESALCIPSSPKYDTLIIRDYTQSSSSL
Metabotropic glutamate receptor 1 (Homo sapiens), sequence (Q13255 19-1194 limits assumed): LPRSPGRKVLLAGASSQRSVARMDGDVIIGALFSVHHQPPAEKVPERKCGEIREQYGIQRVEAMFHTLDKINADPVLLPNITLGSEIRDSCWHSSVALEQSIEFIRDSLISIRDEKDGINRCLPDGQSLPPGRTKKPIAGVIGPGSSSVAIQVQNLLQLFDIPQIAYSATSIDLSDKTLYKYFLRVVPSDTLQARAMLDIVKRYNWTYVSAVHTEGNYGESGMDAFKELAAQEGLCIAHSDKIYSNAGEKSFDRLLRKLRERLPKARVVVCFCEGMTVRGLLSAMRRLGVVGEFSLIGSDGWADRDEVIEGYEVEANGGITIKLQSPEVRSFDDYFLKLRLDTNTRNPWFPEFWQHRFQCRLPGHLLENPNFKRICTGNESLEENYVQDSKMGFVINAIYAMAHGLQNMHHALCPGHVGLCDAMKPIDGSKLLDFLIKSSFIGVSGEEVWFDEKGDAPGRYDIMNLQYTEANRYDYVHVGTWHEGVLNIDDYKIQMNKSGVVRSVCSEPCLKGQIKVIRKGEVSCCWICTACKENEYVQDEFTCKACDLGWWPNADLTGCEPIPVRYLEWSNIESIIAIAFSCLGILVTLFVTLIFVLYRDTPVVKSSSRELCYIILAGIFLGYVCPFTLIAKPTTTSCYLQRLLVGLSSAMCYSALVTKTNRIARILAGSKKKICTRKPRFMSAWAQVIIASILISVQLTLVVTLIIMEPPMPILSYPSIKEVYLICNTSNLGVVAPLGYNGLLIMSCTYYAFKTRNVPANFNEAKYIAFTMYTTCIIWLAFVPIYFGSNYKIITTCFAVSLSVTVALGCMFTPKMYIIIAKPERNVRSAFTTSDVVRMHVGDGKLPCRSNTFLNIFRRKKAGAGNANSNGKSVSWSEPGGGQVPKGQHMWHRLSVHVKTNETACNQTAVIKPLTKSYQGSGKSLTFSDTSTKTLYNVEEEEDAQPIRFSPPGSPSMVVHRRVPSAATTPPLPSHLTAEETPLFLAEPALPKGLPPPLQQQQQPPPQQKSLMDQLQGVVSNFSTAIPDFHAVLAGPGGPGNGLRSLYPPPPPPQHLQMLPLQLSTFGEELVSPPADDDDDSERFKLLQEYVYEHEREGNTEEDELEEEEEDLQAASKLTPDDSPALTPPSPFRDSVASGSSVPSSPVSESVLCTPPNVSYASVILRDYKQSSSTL
Metabotropic glutamate receptor 8 (Homo sapiens), sequence (O00222 whole entry): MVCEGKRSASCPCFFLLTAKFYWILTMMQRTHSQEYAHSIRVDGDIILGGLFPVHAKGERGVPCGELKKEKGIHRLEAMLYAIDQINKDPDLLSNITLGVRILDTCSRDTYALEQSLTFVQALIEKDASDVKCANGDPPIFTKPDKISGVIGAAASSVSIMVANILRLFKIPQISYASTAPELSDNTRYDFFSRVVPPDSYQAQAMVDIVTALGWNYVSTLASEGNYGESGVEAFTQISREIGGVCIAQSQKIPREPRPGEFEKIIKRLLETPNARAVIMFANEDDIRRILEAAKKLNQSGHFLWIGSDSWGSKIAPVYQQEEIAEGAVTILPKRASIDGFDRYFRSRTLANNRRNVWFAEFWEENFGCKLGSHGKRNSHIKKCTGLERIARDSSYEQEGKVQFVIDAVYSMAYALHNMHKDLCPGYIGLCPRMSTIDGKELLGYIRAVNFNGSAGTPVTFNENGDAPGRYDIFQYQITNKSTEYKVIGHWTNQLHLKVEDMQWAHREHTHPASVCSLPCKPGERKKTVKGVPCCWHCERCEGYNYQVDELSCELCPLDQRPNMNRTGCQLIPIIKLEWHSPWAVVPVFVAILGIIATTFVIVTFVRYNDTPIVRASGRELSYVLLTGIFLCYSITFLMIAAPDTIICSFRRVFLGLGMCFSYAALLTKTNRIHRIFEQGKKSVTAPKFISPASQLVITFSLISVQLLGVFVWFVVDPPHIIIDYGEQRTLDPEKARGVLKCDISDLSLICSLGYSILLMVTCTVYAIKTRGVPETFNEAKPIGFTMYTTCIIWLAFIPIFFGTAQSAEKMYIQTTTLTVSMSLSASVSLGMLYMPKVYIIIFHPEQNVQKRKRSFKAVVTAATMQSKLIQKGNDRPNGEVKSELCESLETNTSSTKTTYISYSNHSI

What is called inhibition is the share of the control response that was lost under treatment. As for `COc1cc(NC(=O)c2ccccn2)ccc1Cl`, the inhibition in series [1] was determined as 100%.

As for `O=C(Nc1ccc(N2C(=O)c3cccc(I)c3C2=O)c(Cl)c1)c1ccccn1`, the IC50 in [2] (read-out: IC50) is 26.3 nM; in series [2] (read-out: pIC50 (converted)) it was 29.5 nM. For the same compound, in [1], the inhibition was 96%.

For `Cc1cccc2c1C(=O)N(c1ccc(NC(=O)c3ccccn3)cc1Cl)C2=O`, the IC50 in [2] (read-out: IC50) is 4.2 nM. For the same compound, the inhibition in series [1] turned out to be 99.4%.

For `O=C(Nc1ccc(N2C(=O)c3cccc(Br)c3C2=O)c(Cl)c1)c1ccccn1`, the IC50 in series [2] (read-out: IC50) worked out at 11.8 nM. The inhibition in series [1] stood at 96.6%.

Consider `O=C(Nc1ccc(N2C(=O)c3cccc(F)c3C2=O)c(Cl)c1)c1ccccn1`, for which the IC50 in series [2] (read-out: IC50) was 5.1 nM. The compound further registered an inhibition in series [1] of 99.4%. For the same compound, the result in [3], in series [4] and in series [5] was Active.

Compound `O=C(Nc1cccc(OC(F)F)c1)c1ccccn1` yielded an inhibition in series [1] of 99.1%.

With `O=C(Nc1ccc(N2C(=O)c3cccc([18F])c3C2=O)c(Cl)c1)c1ccccn1`, the Drug uptake result in [6], in series [7], in series [8], in [9], in series [10] and in series [11] was “Active” throughout. For the same compound, the Drug uptake result in [12], in series [13], in [14], in series [15], in [16] and in series [17] was “Active” each time. The Drug uptake entry in [18], in series [19], in series [20], in series [21], in series [22] and in [23] was “Active” each time. Moreover, the Drug uptake result in series [26] was “Active”; in series [27] it was “Active”; in series [28], 50%; in [29], 50%; in series [30], “Active”; in series [31], “Active”. Also, the Drug uptake entry is “Active” in [32]; “Active” in [33]; 50% in series [34]; “Active” in series [35]; 50% in [36]; “Active” in series [37]. The metabolised at 5 min in [24] came out at 90%. For the same compound, in [25], the Stability result is “Unstable”.
